Test results taken from ChEMBL document CHEMBL4513216, “Probing the Open Global Health Chemical Diversity Library for Multistage-Active Starting Points for Next-Generation Antimalarials” (ACS Infect Dis, 2020).

Assay: Toxicity liver stage against HepG2, at 10uM
Type: cell-based
Set-up: test concentration 10 uM, cell line HepG2-A16-CD81EGFP
Details: human, HepG2-A16-CD81EGFP cells; read-out: INHIBITION
In short: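 Uninfected HepG2-A16-CD81EGFP cells, 3 × 10^3 per well, 1536-well, plated on prespotted compound at 10 μM final, parasite-free screening media added to match infected plates; puromycin 10 μM positive, DMSO 0.5% negative; run in parallel with 48 h PbLuc assay at 37 °C, 5% CO2; viability by CellTiter-Glo luminescence, normalized to controls.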

Structure (SMILES)	cytotoxicity at 10 µM [%]
CC(C)(C)CC(=O)N1CC[C@@H](CC(=O)O)[C@@H](CCN2CCCCC2)C1	-1.11
O=C(NC[C@H]1C[C@@H]2CCN1C[C@@H]2CN1CCCCC1)Nc1ccccc1	10
CC(=O)c1cccc(NC(=O)c2cnc(N3CCN(C)CC3)nc2C)c1	4.28
O=C1CCNc2ncc(-c3ccc(Cl)cc3)cc2CN1C1CC1	9.78
CC(C)Nc1oc(-c2ccc(S(=O)(=O)N(C)C)o2)nc1C#N	-11.6
CC(C)C1CC(=O)Nc2c1cnn2Cc1ccco1 (centres undefined)	1.27
Cc1cc(C)n(CCN2CCN(C(=O)c3ccccc3Br)CC2)n1	-4.86
CCc1ccc(CN2CCC3(CC2)C(=O)N(C)CCN3CC)cc1	-4.13
Cc1noc(C)c1CN1CCCC2(CCN(C(=O)C3CC3)C2)C1 (centres undefined)	2
COCCN1CCC2(CC1)CN(Cc1cccc(C)n1)C(=O)CO2	-4.52
COCCNC(=O)[C@@H]1C[C@H]2[C@H](CCN2c2cc(OC)ncn2)O1	8.56
Cc1cccc(C(=O)N2CC[C@H]3C[C@@H](C)O[C@@H]3C2)n1	5.37
CS(=O)(=O)N1CCC(C(=O)N2CCC3(CC2)OCCCO3)CC1	1.91
CN(C)C(=O)[C@H]1C[C@@H]2CCN(C3CCOCC3)C[C@H]2O1	-4.15
Cc1nn(Cn2ccc(C(=O)N3CCCC3)n2)c(C)c1Cl	0.748
Cc1nn(C(C)C)c2cnn(CC(=O)N3CCSCC3)c12	5.86
Cn1nc(C(=O)N2CCSCC2)cc1NC(=O)c1ccccc1	-13.9
Cc1nn(CCc2nnc(NCC(C)C)s2)c(C)c1Br	1.91
CCOCCCNC(=O)c1nn(CC)cc1Cl	2.06
Cc1cc(-c2ccnn2C)nc(C2CCN(S(C)(=O)=O)CC2)n1	0.425
Cn1ccnc1C1(O)CCCN(Cc2ccncc2)CC1 (centres undefined)	1.52
COCCNc1ccc(CC2CCCN(C3CCOCC3)C2)nn1 (centres undefined)	6.38

Structure (SMILES)	cytotoxicity at 10 µM [%]
CO[C@@H]1CCC[C@@H](NC(=O)CCCn2cncn2)[C@H]1O	7.87
CCN1CCCC(O)(c2nc(C)c(CCOc3ccccc3F)s2)CC1 (centres undefined)	-32.1
O=C(c1cc(C2CCCN(Cc3ccccn3)C2)no1)N1CCCC1 (centres undefined)	-18.9
COCCOCC(=O)N1C[C@@H]2CC[C@H](Oc3ccccc3)[C@@H]2C1	-27.9
c1ccc(-c2nnc(C3CCCN(CC4CCCCC4)C3)o2)nc1 (centres undefined)	-28.5
CN(C)C(=O)C1CN(Cc2nccs2)CCN(S(C)(=O)=O)C1 (centres undefined)	0.325
CCC(CC)C(=O)NC1CCCc2nc(N3CCOCC3)ncc21 (centres undefined)	4.99
O=C(Cc1ccc(F)cc1)N1CCCCC1c1ccn2ccnc2n1 (centres undefined)	-0.722
Cc1cccc(N2Cc3c(NC4CCCC4)ncnc3N(C)CC2=O)c1	10.3
O=C(O)Cc1cn2cc(C(F)(F)F)ccc2n1	11.4
CC(O)c1cn(Cc2ccc(Cl)cc2Cl)nn1 (centres undefined)	15.5
CC(NCC1(N(C)C)CCOCC1)c1ccc(S(C)(=O)=O)cc1 (centres undefined)	-3.27
CCN(CC)S(=O)(=O)NCC1Cc2ccccc2O1 (centres undefined)	0.477
Cc1ccc(C(=O)NCCNCC2CNc3ccnn3C2)cc1 (centres undefined)	7.41
CCS(=O)(=O)CCSc1cccc(C#N)c1	-3.24
Cc1ccc(C(=O)NC2CCN(Cc3noc(C(C)C)n3)CC2)s1	-10.7
CN1CCCN(C(=O)c2cnsn2)c2cc(F)ccc21	-4.03
Cn1nnc2cc(C(=O)NS(=O)(=O)c3cccc(C#N)c3)ccc21	-6.29
CCC(CO)NC(=O)Cc1ccc(NC(=O)CC2=CCCCC2)cc1 (centres undefined)	0.571
CC(=O)N1CCC(Nc2ccc(Br)cc2C#N)C1 (centres undefined)	2.5
Cc1ccsc1CNC(=O)CC1CN(C(=O)OC(C)(C)C)C1	-4.66
O=C1OCCN1c1cccc(CNCc2cc(F)ccc2F)c1	25.3

Structure (SMILES)	cytotoxicity at 10 µM [%]
CC(O)(CNC(=O)c1cccnc1-n1cccn1)c1ccco1 (centres undefined)	3.09
COCCOCC(=O)Nc1nc2c(OC)cc(F)cc2s1	-1.29
Cc1cc(C(C)NC(=O)c2c[nH]c(=O)c(Cl)c2)c(C)o1 (centres undefined)	12.5
CC(c1cc(F)ccc1F)N1CCN(C(=O)c2ccc(=O)[nH]c2)CC1 (centres undefined)	5.94
O=C1CCN(CCS(=O)(=O)c2ccc(Cl)cc2)CCN1	-8.48
COc1ncccc1NC(=O)N1CCC(CNC(C)=O)CC1	3.61
CCOC(=O)NC(CNC(=O)c1ncccn1)CC(C)C (centres undefined)	-4.92
Cc1occc1C(=O)Nc1ccnc(OC2CCOC2)c1 (centres undefined)	-12.8
Cn1ncc2c1C(COCC1CC1)CN(c1ncc(F)cn1)C2 (centres undefined)	12.1
O=C([C@H]1CCCO1)N1CCC2(CC1)Cc1ccccc1CNC2=O	-101
CC(C)Oc1ncnc2c1CCN(C(=O)c1cccn1C)CC2	6.95
CC(C)N(C)C(=O)Cn1ncc(N(C)CCc2ccccc2)cc1=O	0.562
CC(=O)c1cc(CC(=O)N2CCCC2c2nc(C(C)C)no2)cs1 (centres undefined)	3.07
CCN1CC2(CCN(C(=O)c3nc4cc(C)ccn4c3F)CC2)CC1=O	12.3
Cc1ncc(CN(C)C2CCCN(CCc3ccccc3)C2)n1C (centres undefined)	-4.17
Cc1ccncc1C(=O)N1C[C@@H]2CN(c3ncccn3)C[C@]2(C(=O)O)C1	2.36
Cc1c[nH]c(CN2CC[C@@]3(O)CCN(C(=O)C4CCCC4)C[C@H]3C2)n1	3.11
CCC[C@H]1CN(CCOC)C[C@@H]1NC(=O)Cn1cc(C)cn1	4.83
O=C(O)CCc1cc2n(n1)CCN(Cc1cnc(N3CCCC3)nc1)C2	-1.89
COc1cc2c(cc1-c1nc3c(cnn3C(C)C)[nH]1)OCO2	-6.85
CS(=O)(=O)N1CC[C@]2(O)CCN(CCCC(=O)c3ccccc3)C[C@@H]2C1	-8.86
Cc1oncc1S(=O)(=O)N1CCCC(C)(Cc2ccc3c(c2)OCO3)C1 (centres undefined)	1.3

Structure (SMILES)	cytotoxicity at 10 µM [%]
COCCc1noc(CNC(=O)C2CC(=O)N(C(C)(C)C)C2)n1 (centres undefined)	3.77
Cc1ccc(OC2(C(=O)N(C)Cc3ccoc3)CCNCC2)cc1	9.41
O=C(c1ccnc(N2CCOC(C(F)(F)F)C2)c1)N1CCCC1 (centres undefined)	-3.5
CN(C)Cc1ccc(C2CCCCN2C(=O)c2cccnn2)cc1 (centres undefined)	-3.29
CCOc1ccccc1N1CCN(c2nnc(C)o2)CC1	-10.9
O=C(NC1CCOCC1)C1CC(=O)N(Cc2ccccn2)C1 (centres undefined)	-0.0985
CC(C)N1CCC(CC(=O)NC[C@H]2CCc3ccccc3O2)CC1	2.04
CN(CC1CCCO1)c1nc(-c2cccnc2)nc2c1CCNCC2 (centres undefined)	-4.68
C/C=C(\C)CN1CCCn2nc(CNC(=O)C3CCC3)cc2C1	4.92
COc1ccc(-n2ncc(C(C)NCc3cnc(SC)nc3)c2C)cc1 (centres undefined)	0.423
CC(C)n1cnnc1CN(C)C(=O)c1ccccc1N1CCOCC1	1.47
O=C(Cc1cccnc1)N1CCC(OCc2ccccc2)CC1	-1.96
CC(=O)N1CCCn2nc(CNS(=O)(=O)N3CCCCCC3)cc2C1	3.74
c1ccc(CN2CCN(c3ccc4nncn4n3)CC2)nc1	-1.1
CN(Cc1cnn(C)c1)C(=O)CN1CCCC(Cn2cncn2)C1 (centres undefined)	-0.808
CNc1nc(CNC(=O)Nc2cccc(-n3ccc(C)n3)c2)cs1	-15.7
O=C(NCCNc1ccccn1)N1CCC(O)CC1	-8.66
CCOCCCNC(=O)Nc1ccc(F)c(C(N)=O)c1	-16.9
Cc1nccn1C1CCCN(C(=O)Cc2cn3ccccc3n2)C1 (centres undefined)	-20.9
CCC(CNC(=O)Nc1cnn(CC)c1)N1CCc2ccccc2C1 (centres undefined)	4.72
COc1c(C2CCCN2C(=O)c2ccc(C#N)cc2)c(C)nn1C (centres undefined)	-1.72
COc1ccc(C2=CCN(C(=O)C3CCCN(C(N)=O)C3)CC2)cc1 (centres undefined)	-10.1

Structure (SMILES)	cytotoxicity at 10 µM [%]
CNc1cc(N2CCCC2CNCc2cnc(C)cn2)ncn1 (centres undefined)	-4.51
Cc1noc2ncc(C(=O)N3CCCC3c3cnn(C)c3)cc12 (centres undefined)	-6.2
Cn1ccnc1CN1CCCC1c1noc(C2CC2)n1 (centres undefined)	0.265
COCCNC(=O)NCCc1ccn(-c2ccccc2)n1	-0.0722
Cc1cnn(CC2CCCN2C(=O)c2ccc3cc[nH]c3c2)c1 (centres undefined)	0.409
O=C(c1ccnc(C2CCNCC2)c1)N1CCCC1	3.69
COc1cccc(C(=O)N2CCOCC2CN(C)C)c1OC (centres undefined)	-4.03
CN1CC(=O)N(c2ccccc2)CC12CCN(Cc1nccn1C)C2 (centres undefined)	-1.17
O=C(COCC1CC[C@H]2[C@H](CCN2c2ncccn2)O1)N1CCCC1 (some centres undefined)	1.27
CN(C)CCN1CCN(Cc2cccs2)Cc2cccnc21	-3.24
O=C(c1ccncc1)N1CCN(Cc2cccnc2)c2ncccc2C1	-1.16
CNC(=O)[C@@H]1C[C@H]2CN(C(=O)c3ccco3)C[C@H]2N1C	-2.85
CCc1cnc(N2CC3(CCN(Cc4ccsc4)C3)C2)nc1	2.98
Cc1nn(C)c(C)c1S(=O)(=O)N1CC[C@@H]2O[C@@H](C)C[C@H]2C1	7.15
COc1ccc(CN2CCn3cc(Cn4cccn4)nc3C2)cc1	13.4
CN1C(=O)C[C@H]2[C@H]1CCN2Cc1cccc(C#N)c1	-75.6
O=C(NCc1ccccc1F)C1=NOC2(CCNC2)C1 (centres undefined)	3.23
Cc1ccc(CN2CC[C@H]3CO[C@H](CN4CCCC4)[C@H]3C2)o1	-115
O=C(CC1[C@H]2CN(Cc3ccsc3)C[C@@H]12)N1CCCC1 (some centres undefined)	-1.16
CCCSCC(=O)N1C[C@@H]2CC[C@H]1CN(Cc1cccnc1)C2	1.64
COCC(=O)NCC1(COc2cnccn2)C[C@@H](O)[C@@H](O)C1 (some centres undefined)	2.17
